In ChEMBL document CHEMBL3046415, “Improved microwave-mediated synthesis of 3-(3-aryl-1,2,4-oxadiazol-5-yl)propionic acids and their larvicidal and fungal growth inhibitory properties” (2009):
Calls of active or inactive are those of the source. No cut-off for these calls is given here.

Key:
Type in all cases: functional
Fusarium verticillioides [1] = assay: Antifungal activity against Fusarium verticillioides assessed as growth inhibition at 2 ug/ml after 72 hr by disk diffusion test
How it was run: (§1)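 Strains from a university mycology culture collection, grown on PDA at 28 °C for 8–15 d until plates were covered. Mycelial disks ([…]) were cut from colony edges and placed on test plates. Ethylene glycol served as negative control. Plates were incubated at 28 °C for up to 72 h in triplicate. Percent inhibition was calculated from reduction in growth diameter.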

Fusarium verticillioides [2] = assay: Antifungal activity against Fusarium verticillioides assessed as growth inhibition at 2 ug/ml after 48 hr by disk diffusion test; how it was run: as §1
Fusarium lateritium = assay: Antifungal activity against Fusarium lateritium assessed as growth inhibition at 2 ug/ml after 72 hr by disk diffusion test; conditions: read-out: GI; how it was run: as §1
Fusarium solani = assay: Antifungal activity against Fusarium solani assessed as growth inhibition at 2 ug/ml after 72 hr by disk diffusion test; conditions: read-out: GI; how it was run: as §1
Fusarium decemcellulare = assay: Antifungal activity against Fusarium decemcellulare assessed as growth inhibition at 2 ug/ml after 72 hr by disk diffusion test; conditions: read-out: GI; how it was run: as §1

SMILES | growth inhibition (GI) (Fusarium verticillioides [1]) | growth inhibition (GI) (Fusarium verticillioides [2]) | inhibition of growth at 2 µg/mL (Fusarium lateritium) [%] | inhibition of growth at 2 µg/mL (Fusarium solani) [%] | inhibition of growth at 2 µg/mL (Fusarium decemcellulare) [%] | inhibition of growth at 2 µg/mL (Fusarium verticillioides [1]; read-out: GI) [%] | inhibition of growth at 2 µg/mL (Fusarium verticillioides [2]; read-out: GI) [%]
Cc1ccc(-c2noc(CCC(=O)O)n2)cc1 | inactive | Active |  |  |  |  | 
O=C(O)CCc1nc(-c2ccc(F)cc2)no1 | inactive | Active | 43 |  |  |  | 
O=C(O)CCc1nc(-c2ccc(Br)cc2)no1 | inactive | Active |  |  |  |  | 
O=C(O)CCc1nc(-c2ccc(Cl)cc2)no1 | inactive | Active |  | 59.7 | 66 |  | 
Cc1cccc(-c2noc(CCC(=O)O)n2)c1 | inactive | Active |  |  |  |  | 
O=C(O)CCc1nc(-c2ccccc2)no1 |  |  |  |  |  | 52.8 | 52.8
Cc1ccccc1-c1noc(CCC(=O)O)n1 | inactive | Active |  |  |  |  | 
O=C(O)CCc1nc(-c2ccc([N+](=O)[O-])cc2)no1 | inactive | Active |  |  |  |  | 
COc1ccc(-c2noc(CCC(=O)O)n2)cc1 | inactive | Active | 45.8 |  | 52.8 |  | 
